Results taken from article PMC3377097 (EMBO Molecular Medicine, 2011).

What was measured:
human recombinant DP4 = human recombinant DP4 (Homo sapiens, UniProt P27487); test: Degradation of MCPs by DP4; type: biochemical; details: for N-terminal truncation by recombinant human DP4: 10 µg/ml in 25 mM Tris/HCl pH 7.6; for truncation by DP4: mature state bearing a pE-residue
Outline: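 Recombinant CCL2, CCL7, CCL8 and CCL13 (Gln- and pGlu-forms) were either pre-incubated with recombinant human QC (0.6 µg/ml) for 2 h at 30°C and then incubated with recombinant human DP4, or incubated with DP4 alone. Truncation products were read by linear-mode MALDI-TOF-MS in positive ion mode over 2000–20,000 amu, summing at least 6 × 100 laser pulses.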

[1] = tested on: models of Alzheimer's disease; details: high doses for up to 6 months ref Schilling et al, 2008; cited from earlier work
murine isoQC = murine isoQC (Mus musculus, UniProt Q8BH73); test: isoQC inhibition, Ki-values at pH 8; type: biochemical
ApoE3*Leiden mice = test: Cuff-induced accelerated atherosclerosis; type: in vivo
human isoQC = human isoQC (Homo sapiens, UniProt Q9NXS2); test: isoQC inhibition, Ki-values at pH 8; type: biochemical
murine QC = murine QC (Mus musculus, UniProt Q9CYK2); test: QC inhibition, Ki-values at pH 8; type: biochemical
C57BL/6J mice = test: Thioglycollate-induced peritonitis; type: in vivo; details: oral gavage; for level of ICAM1 and CCR2: cells of the peritoneal lavage
THP-1 cells = test: TransWell chemotaxis assay; type: cell-based, human; details: THP-1 monocytes, 2 h migration
Outline: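 THP-1 cells were grown in RPMI with 10% FBS and 50 µg/ml gentamicin at 37°C and 5% CO2, with mycoplasma checks. Cells at 1 × 10^6 per 100 µl RPMI1640 went into the upper chamber of 5 µm-pore TransWells, with chemoattractant below and serum-free RPMI as negative control. After 2 h at 37°C, 70 mM EDTA released bound cells (15 min, 37°C). Migrated cells were counted by cell counter or by FACS against 5000 Trucount beads.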

[2] = Degradation of CCL2 in human plasma; type: in vitro ADME; details: incubation with human plasma
Outline: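 CCL2(Q1-76) was incubated with human plasma, either directly or after pre-incubation with recombinant human QC. N-terminal cleavage products were read by linear-mode MALDI-TOF-MS in positive ion mode over 2000–20,000 amu, calibrated with insulin and myoglobin. Each spectrum sums at least 6 × 100 laser pulses.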

CCR2 = CCR2 (Homo sapiens, UniProt P41597); test: CCR2 receptor internalization assay; type: cell-based; details: human THP-1 monocytes, 45 min at 37°C, FACS
Outline: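 THP-1 cells were maintained in RPMI with 10% FBS and 50 µg/ml gentamicin at 37°C, 5% CO2, and checked for mycoplasma. 6 × 10^5 cells were exposed in serum-free RPMI 1640 to N-terminal CCL2 variant ligands, then harvested into cold PBS. They were Fc-blocked for 10 min at 4°C and stained 30 min at 4°C with PE anti-CCR2 or IgG2B isotype control. After a PBS wash, they were analysed by flow cytometry.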

[3] = tested on: human primary macrophages; test: pE1-CCL2 secreted from LPS-stimulated primary macrophages; type: cell-based
Outline: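 Human PBMCs were separated on an LSM 1077 density gradient and grown overnight at 37°C and 5% CO2. Adherent monocytes/macrophages were detached with accutase, plated at 1 × 10^5 cells/well and stimulated with 1 µg/ml LPS (E. coli O55:B5) for 24 h. Medium pE1-CCL2 was measured by sandwich ELISA: capture with 25 ng/well goat anti-hMCP-1 (overnight, 4°C), samples 2 h at room temperature, TMB read at 450 nm minus 550 nm.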

[4] = tested on: murine primary macrophages; test: pE1-CCL2 secreted from LPS-stimulated primary macrophages; type: cell-based
Outline: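 Blood was drawn by cardiac puncture into heparin from isoflurane-anaesthetised (2%) mice. PBMCs were separated on an LSM 1077 gradient, grown overnight, and adherent cells were detached with accutase and plated at 1 × 10^5 cells/well. Cells were stimulated with 1 µg/ml LPS (E. coli O55:B5) for 24 h. Medium pE1-CCL2 was measured by ELISA with 50 ng/well rabbit anti-mJE capture (coated 4–7 days, 4°C), read at 450 nm minus 550 nm.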

[5] = tested on: LPS-stimulated THP-1 cells; test: CCL2 expression in LPS-stimulated THP-1 cells; type: cell-based, human; details: increasing concentrations
[6] = tested on: LPS-stimulated primary glia cells; test: CCL2 gene expression; type: cell-based, murine; details: doses of 0.625 and 2.5 µM
Outline: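 Primary glia came from newborn C57BL/6J pups at postnatal day 1. Brains were triturated, strained at 100 and 40 µm, and 6 × 10^5 cells were seeded on poly-L-lysine in DMEM/F12 with 5% FBS and 0.05% gentamicin at 37°C and 5% CO2. Medium was renewed at day 7, and cells (about 85% astrocytes, 15% microglia) were used 12 days after seeding. After LPS stimulation, RNA went to random-primed cDNA and SYBR Green qPCR (comparative quantitation), n = 3–4, ANOVA/Tukey.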

[7] = tested on: LPS-stimulated primary murine glia cells; test: total-CCL2 and pE1-CCL2 ELISA of LPS-stimulated primary glia cells; type: cell-based; details: varying doses
[8] = 2 days after surgery, drinking water 2.4 mg/ml

Chain of human recombinant DP4 (P27487 whole entry, the tested form may be a part): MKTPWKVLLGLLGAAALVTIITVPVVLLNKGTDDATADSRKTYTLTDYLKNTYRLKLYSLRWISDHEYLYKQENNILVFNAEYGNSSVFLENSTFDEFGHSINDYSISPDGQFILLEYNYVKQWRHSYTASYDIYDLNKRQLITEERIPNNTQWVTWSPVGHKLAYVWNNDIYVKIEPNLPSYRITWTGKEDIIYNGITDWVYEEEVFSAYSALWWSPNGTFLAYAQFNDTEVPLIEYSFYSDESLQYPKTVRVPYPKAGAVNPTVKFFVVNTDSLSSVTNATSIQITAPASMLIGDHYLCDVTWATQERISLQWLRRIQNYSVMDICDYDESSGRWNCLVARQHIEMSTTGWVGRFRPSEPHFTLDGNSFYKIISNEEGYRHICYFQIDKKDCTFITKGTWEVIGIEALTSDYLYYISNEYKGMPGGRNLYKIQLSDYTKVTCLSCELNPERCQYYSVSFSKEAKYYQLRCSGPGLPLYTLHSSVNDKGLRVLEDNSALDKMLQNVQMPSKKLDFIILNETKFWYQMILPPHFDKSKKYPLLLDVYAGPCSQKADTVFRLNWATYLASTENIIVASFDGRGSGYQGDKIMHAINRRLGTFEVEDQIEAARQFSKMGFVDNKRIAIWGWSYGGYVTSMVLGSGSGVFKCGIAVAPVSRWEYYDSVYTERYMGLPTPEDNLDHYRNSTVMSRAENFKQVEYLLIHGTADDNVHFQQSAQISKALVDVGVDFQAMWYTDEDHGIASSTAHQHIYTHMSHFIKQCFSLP
Chain of murine isoQC (Q8BH73 whole entry): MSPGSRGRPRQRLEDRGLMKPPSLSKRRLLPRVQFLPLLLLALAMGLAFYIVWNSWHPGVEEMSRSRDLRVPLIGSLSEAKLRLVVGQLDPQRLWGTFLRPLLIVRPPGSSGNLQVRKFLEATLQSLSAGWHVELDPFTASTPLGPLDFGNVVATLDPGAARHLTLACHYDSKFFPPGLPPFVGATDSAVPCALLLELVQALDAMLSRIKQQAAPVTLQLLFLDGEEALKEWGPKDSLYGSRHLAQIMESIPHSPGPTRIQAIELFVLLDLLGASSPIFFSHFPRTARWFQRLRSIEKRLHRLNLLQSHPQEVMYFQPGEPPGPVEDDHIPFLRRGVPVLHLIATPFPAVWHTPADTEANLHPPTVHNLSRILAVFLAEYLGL
Chain of human isoQC (Q9NXS2 whole entry): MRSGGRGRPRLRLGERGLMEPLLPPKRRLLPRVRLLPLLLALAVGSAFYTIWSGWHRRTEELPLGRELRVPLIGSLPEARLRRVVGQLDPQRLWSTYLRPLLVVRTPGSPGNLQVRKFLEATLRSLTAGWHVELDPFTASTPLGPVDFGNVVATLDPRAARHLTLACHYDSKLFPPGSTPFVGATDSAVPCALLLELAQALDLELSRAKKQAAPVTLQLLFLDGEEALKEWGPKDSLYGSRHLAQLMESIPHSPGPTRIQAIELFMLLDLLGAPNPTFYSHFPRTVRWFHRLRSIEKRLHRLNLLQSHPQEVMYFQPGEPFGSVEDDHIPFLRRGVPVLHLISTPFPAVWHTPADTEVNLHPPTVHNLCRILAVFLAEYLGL
Chain of murine QC (Q9CYK2 36-362): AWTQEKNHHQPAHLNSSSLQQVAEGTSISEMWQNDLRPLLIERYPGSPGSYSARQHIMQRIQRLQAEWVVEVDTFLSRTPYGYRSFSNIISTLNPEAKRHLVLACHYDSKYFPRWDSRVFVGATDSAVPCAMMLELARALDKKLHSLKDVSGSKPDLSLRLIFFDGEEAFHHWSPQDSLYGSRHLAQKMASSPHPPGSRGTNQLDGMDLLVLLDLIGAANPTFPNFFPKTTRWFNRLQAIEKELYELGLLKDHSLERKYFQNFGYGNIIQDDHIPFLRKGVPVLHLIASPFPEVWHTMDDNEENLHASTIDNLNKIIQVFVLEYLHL
Chain of CCR2 (P41597 whole entry): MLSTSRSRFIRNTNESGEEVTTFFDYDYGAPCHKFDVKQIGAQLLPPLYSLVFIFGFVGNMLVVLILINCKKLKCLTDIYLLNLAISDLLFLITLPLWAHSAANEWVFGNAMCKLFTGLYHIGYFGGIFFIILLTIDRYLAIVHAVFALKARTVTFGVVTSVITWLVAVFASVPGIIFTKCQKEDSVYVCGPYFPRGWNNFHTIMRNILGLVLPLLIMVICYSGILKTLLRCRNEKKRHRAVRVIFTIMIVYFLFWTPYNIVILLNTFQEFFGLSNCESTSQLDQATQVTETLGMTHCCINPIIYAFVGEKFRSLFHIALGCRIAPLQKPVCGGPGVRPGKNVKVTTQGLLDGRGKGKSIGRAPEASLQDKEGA

CCL2(Q^1-76): recombinant human CCL2 possessing an N-terminal glutaminyl residue (immature form)
N-terminal truncation by recombinant human DP4 (human recombinant DP4): susceptible to cleavage

COc1ccc(NC(=S)NCCCn2ccnc2)cc1OC [PQ50, 1-(3-(1H-Imidazol-1-yl)propyl)-3-(3,4-dimethoxyphenyl)thiourea]
toxicity [1]: without overt signs of toxicity
Ki (murine isoQC): 246 nM
area of the media (ApoE3*Leiden mice; 2 weeks after surgery): reduced
total area within the outer diameter of the vessel segment, area of the interna, number of foam cells (ApoE3*Leiden mice; 2 weeks after surgery): did not affect
CCL2-immunopositive area (ApoE3*Leiden mice; 2 weeks after surgery, treated vs untreated): did not differ
reduction of monocytes at the cuffed vessel segments (ApoE3*Leiden mice; [8]): 67%
reduction of total adhering cells at the cuffed vessel segments (ApoE3*Leiden mice; [8]): 45%
Ki (human isoQC): 236 nM
Ki (murine QC): 170 nM
gene expression of CCL2, CCL7, IL-6 and TNF-alpha in cells of the peritoneal lavage (C57BL/6J mice): without changing
number of monocytes after stimulation with thioglycollate (C57BL/6J mice): reduced the number of monocytes
level of ICAM1 and CCR2 (C57BL/6J mice): unchanged

CCL2(D^3-76): DP4-cleavage product of CCL2
monocyte attraction (chemotaxis) (THP-1 cells): shift to higher concentrations needed to elicit chemotaxis

CCL7: recombinant human CCL7, MCP family member
truncation by DP4 (human recombinant DP4): protected against truncation

CCL2(pE^1-76): mature human CCL2 with N-terminal pyroglutamate residue
monocyte attraction (chemotaxis) (THP-1 cells): highest efficacy
N-terminal degradation in human plasma [2]: completely resistant to cleavage
N-terminal truncation by recombinant human DP4 (human recombinant DP4): prevented N-terminal truncation
CCR2 internalization (CCR2): most potent

CCL13: recombinant human CCL13, MCP family member
truncation by DP4 (human recombinant DP4): protected against truncation

CCCOc1ccc(C2C(=O)NC(=O)N2c2ccc3[nH]cnc3c2)cc1 (centres unmarked) [PQ529, 1-(1H-benzo[d]imidazol-5-yl) -5-(4-propoxyphenyl) imidazolidine-2,4-dione]
pE^1-CCL2 secreted [3]: reduced
pE^1-CCL2 secreted [4]: reduced
CCL2 expression [5]: did not show an effect
CCL2 mRNA [6]: slight but significant increase
gene expression of CCL2, CCL7, IL-6 and TNF-alpha in cells of the peritoneal lavage (C57BL/6J mice): without changing
number of monocytes after stimulation with thioglycollate (C57BL/6J mice): reduced the number of monocytes
level of ICAM1 and CCR2 (C57BL/6J mice): unchanged
concentration of pE^1-CCL2 [7]: decreased the concentration of pE^1-CCL2 dose-dependently

B1: CCL8: recombinant human CCL8 (MCP-2) (protein, UniProt P80075 24-99, looked up)
C-C motif chemokine 8: QPDSVSIPITCCFNVINRKIPIQRLESYTRITNIQCPKEAVIFKTKRGKEVCADPKERWVRDSMKHLDQIFQNLKP
truncation by DP4 (human recombinant DP4): protected against truncation
